TRPML3 agonist: human mucolipin-3 channel agonism | activation, % at 3 µM | HEK293 TRPML3-YFP, Fluo-8 calcium fluorescence; 100% = the carbachol control signal | hit rate 0.29% among 220,000 | Q8TDD5 | AID 1448;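 active = activation above its plate's cutoff, the mean activation of the plate's test wells plus 3 SD, cut at about 12% in these data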;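 also: 0% = DMSO only wells and 100% = carbachol wells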
Target sequence (Q8TDD5 whole entry, looked up): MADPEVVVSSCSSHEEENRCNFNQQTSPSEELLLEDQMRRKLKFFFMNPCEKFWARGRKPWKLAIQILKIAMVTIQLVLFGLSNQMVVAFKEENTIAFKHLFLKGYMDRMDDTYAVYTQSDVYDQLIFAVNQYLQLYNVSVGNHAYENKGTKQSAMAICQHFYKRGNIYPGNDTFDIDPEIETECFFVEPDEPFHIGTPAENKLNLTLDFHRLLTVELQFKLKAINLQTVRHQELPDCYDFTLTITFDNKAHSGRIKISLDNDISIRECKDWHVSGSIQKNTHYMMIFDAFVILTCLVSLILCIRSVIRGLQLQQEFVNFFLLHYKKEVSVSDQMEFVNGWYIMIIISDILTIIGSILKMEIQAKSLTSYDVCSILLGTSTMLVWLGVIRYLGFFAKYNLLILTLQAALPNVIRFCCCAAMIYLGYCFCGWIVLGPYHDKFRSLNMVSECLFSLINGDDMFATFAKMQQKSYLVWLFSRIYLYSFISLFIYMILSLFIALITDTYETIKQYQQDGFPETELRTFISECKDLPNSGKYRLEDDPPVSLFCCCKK
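Test system: HEK293 cells stably carrying human TRPML3-YFP; Doses: single dose, 3 µM final nominal compound, 0.3% DMSO final; Schedule: dye loading 1 h 37 °C then 30 min ambient, 125 s read; Technique: Fluo-8 calcium fluorescence; Benchmarks: high control carbachol 87 µM, low control DMSO.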
zfTRPN1 agonist: agonists of zebrafish TRPN1 channel | HEK293 zebrafish TRPN1-YFP, Fluo-8 calcium fluorescence; 100% = response to 87 µM carbachol | activation, % at 3 µM | hit rate 0.18% among 220,000 | AID 1424;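 active = activation above its plate's cutoff, the mean activation of test wells on that plate plus 3 SD, cut at about 19% in these data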;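 also: 0% = DMSO alone and 100% = 87 µM carbachol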
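Material: zebrafish TRPN1-YFP in HEK293 cells. Doses: one dose of 3 µM, 0.3% DMSO. Incubation: dye 1 h 37 °C plus 30 min RT. Measured by: intracellular calcium fluorescence with Fluo-8.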
IDE cell activ: boosts human insulin-degrading enzyme activity in HEK cells. P14735. FAbeta-B cleavage, fluorescence polarization; 0% vehicle, 100% cell-free pure enzyme wells. activation, % at 5.96 µM. hit rate 0.073% among 340,000;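 active = activation above the mean of all tested compounds plus 3 SD, set per screening campaign, cut at about 17% in these data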
IDE inh: inhibitors of human insulin-degrading enzyme in cells | P14735 | HEK cells, FAbetaB cleavage, fluorescence polarization | inhibition, % at 5.59 µM | hit rate 0.41% among 320,000;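 active = percent inhibition above the average of all tested compounds plus 3 SD, set per screening campaign, cut at about 16% in these data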;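 also: IDE supplied by intact live HEK cells; FP after avidin binding of uncleaved biotin substrate so inhibition keeps polarization high; 0% = DMSO wells and 100% = 60 µM reference IDE inhibitor Ii1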
TRPN1 counter: zebrafish TRPN1 agonism as TRPML3 agonist counter-screen | hit rate 10% among 310 | shares compounds with TRPML3 agonist | activation, % at 3 µM | HEK293 zebrafish TRPN1-YFP, Fluo-8 calcium fluorescence; scaled: carbachol wells 100%, DMSO wells 0%;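 active = mean activation over replicates above a set limit taken from the earlier TRPN1 channel primary screen, cut at about 19% in these data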;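 also: 100% = carbachol and 0% = 0.3% DMSO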
TRPML3 ag conf: confirmation of human TRPML3 channel agonists; hit rate 80% among 310; HEK293 TRPML3-YFP, Fluo-8 calcium fluorescence; 100% set by carbachol, 0% by DMSO; shares compounds with TRPML3 agonist; activation, % at 3 µM; AID 1526;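 active = activation above a set limit derived from the earlier primary screen, cut at about 12% in these data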
Numbers without * were called inactive; . = not tested or not shown. Compounds with a hit are over-represented: about 0.63% of the library has one in this group of screens.

SMILES | TRPML3 agonist | zfTRPN1 agonist | IDE cell activ | IDE inh | TRPN1 counter | TRPML3 ag conf
CCN1CNC(=S)N(c2cc(C)ccc2C)C1 | 0 | 0 | 5 | 2 | . | .
CCOc1ccc(-n2c(=O)c3sccc3n(CC(=O)NCC3CCCO3)c2=O)cc1 (configuration not stated) | . | . | 0 | 4 | . | .
Cc1nnc(SCCC(=O)Nc2ccccc2Cl)o1 | . | . | 1 | 3 | . | .
CC1CCN(S(=O)(=O)c2ccc(Cl)cc2)CC1 | 10 | 1 | 4 | -2 | . | .
COc1ccc(-n2c(Cc3cc(=O)[nH]c(=O)[nH]3)nnc2SCC(=O)Nc2cc(C(F)(F)F)ccc2Cl)cc1 | 0 | 1 | 3 | -1 | . | .
COc1ccc(C(=O)NC(=S)NNC(=O)c2c(-c3ccccc3)noc2C)cc1OC | 19* | 19 | . | 1 | 18 | 24*
O=S(=O)(C=C(c1ccccc1)c1ccccc1)c1ccccc1 | 83* | 0 | 4 | 6 | -2 | 64*
C[C@@H]1O[C@@H](O[C@H]2[C@H](O[C@H]3C[C@]4(C)C(C[C@@H](O)C5C([C@]6(C)CC[C@@H](C(C)(C)O)O6)CC[C@]54C)[C@@]4(C)CC[C@H](O)C(C)(C)C34)O[C@H](CO)[C@@H](O)[C@@H]2O)[C@H](O)[C@H](O)[C@H]1O (some centres not stated) | . | . | 5 | -2 | . | .
COc1ccccc1N1CCN(C(=O)C2CCCCN2S(=O)(=O)c2ccc(C)cc2)CC1 (configuration not stated) | 14* | 1 | 0 | 1 | 0 | 11
CCOC(=O)C1CCN(C(=O)C(C)N(c2ccc(Oc3ccccc3)cc2)S(C)(=O)=O)CC1 (configuration not stated) | 22* | 9 | -1 | . | 8 | 18*
CC1=CC(C)[C@H](/C=N/n2c(=O)[nH]c3c([nH]c4ccc(C)cc43)c2=O)C(C)C1 (some centres not stated) | -1 | 0 | 2 | 4 | . | .
CN1CCN(S(=O)(=O)c2ccc3ccccc3c2)CC1 | 1 | 0 | 3 | -4 | . | .
COC(=O)c1cc(-c2ccc(S(=O)(=O)N3CCCC3)cc2)c(C(F)(F)F)s1 | 7 | -1 | 8 | 3 | . | .
Cc1cc(C)nc(/N=C(\N)Nc2ccc(-c3ccccc3)cc2)n1 | 15* | 16 | -7 | 7 | 21* | 11
O=C1c2ccccc2-c2onc3ccc(N4CCCC4)c1c23 | 14* | 18 | -4 | . | 51* | 39*
COc1cc(-c2nc3oc4ccccc4c(=O)c3c(=O)n2Cc2ccco2)cc(OC)c1OC | 0 | 0 | -5 | -1 | . | .
COC(=O)c1cc(-c2ccc(S(=O)(=O)N3CCCCC3)cc2)c(C(F)(F)F)s1 | 16* | 0 | 4 | 3 | -1 | 19*
COC(=O)c1cc(C(=O)NCc2ccccc2)c(=O)[nH]c1C | 1 | 2 | -2 | -3 | . | .
Cc1ccc(-c2c(C(=O)N/N=C/c3ccsc3)nnn2-c2nonc2N)cc1 | . | . | 6 | 4 | . | .
CSc1nsc(/C=C/Nc2cccc(Cl)c2)c1C#N | 40* | 1 | -4 | 0 | 0 | 14*
Cc1cc(NC(=O)COC(=O)C(Cc2ccccc2)NC(=O)c2ccco2)no1 (configuration not stated) | 18* | 5 | -4 | -4 | 22* | 24*
O=C(C1Cc2ccccc2CN1S(=O)(=O)c1ccc(F)cc1)N1CCCCC1 (configuration not stated) | 64* | 1 | 8 | 2 | 4 | 127*
CSc1nsc(SCC(=O)Nc2ccc(O)c(C(=O)O)c2)n1 | . | . | 1 | 4 | . | .
O=C(Nc1c(S(=O)(=O)c2ccc(Cl)cc2)csc1Br)c1ccccc1Cl | 33* | -2 | 3 | -4 | -2 | 44*
CCN(c1ccccc1)S(=O)(=O)c1ccc(F)cc1C | 24* | -2 | 3 | 3 | -3 | 50*
SMILES | TRPML3 agonist | zfTRPN1 agonist | IDE cell activ | IDE inh | TRPN1 counter | TRPML3 ag conf
COC(=O)c1c(NC(=O)COC(=O)[C@@H](NS(=O)(=O)c2ccc(C)cc2)C(C)C)sc2c1CCC2 | 29* | 0 | 7 | 1 | -1 | 50*
CC1CCN(S(=O)(=O)c2ccc(C(C)C)cc2)CC1 | 68* | 2 | 4 | 2 | 8 | 118*
COc1ccc2[nH]cc(/C=C/C(=O)c3ccccc3)c2c1 | 1 | 1 | -8 | 0 | . | .
COCCn1c(=NC(=O)CSCC(=O)N2CCOCC2)sc2ccccc21 | . | . | 3 | -4 | . | .
O=S(=O)(c1ccc(Cl)cc1Br)N1CCCCC1 | 15* | 0 | 5 | -6 | -1 | 27*
Cc1ccc(CN2C(=O)N/C(=C\c3ccc(N4CCOCC4)cc3)C2=O)cc1 | 1 | -1 | 8 | 2 | . | .

Compound activity (PubChem)
